Experimental findings from the array DNA melting data of Ke et al. (doi:10.1101/2024.01.08.574731) are described below.

Series [1] can be described thus: folding enthalpy; higher = less favourable; fluorescence melt of hairpins on a sequencing array, two-state fit. To be noted: sodium 0.088 M. The procedure, abridged:
(§1)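 Library hairpins on a sequenced MiSeq flow cell carried annealed Cy3 and quencher oligos, and their Cy3 fluorescence was imaged in 50 mM Na-HEPES pH 8.0 with 25 mM NaCl, in 2.5 °C steps up to 60 °C. Signals were normalised to Cy3 before quenching and to control constructs. Melting temperature and folding enthalpy were obtained from bootstrapped two-state fits, combined by inverse-variance weighting across four replicates, and the fitted temperatures were then raised by 9.35 °C to match UV melts.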

The nature of series [2]: melting temperature; fluorescence melt of hairpins on a sequencing array, two-state fit, raised by 9.35 °C to match UV melts. To be noted: sodium 0.088 M. The procedure, abridged: as §1

In the case of GATCATGGCGATGATC ((((((....)))))), the folding enthalpy in series [1] is -205 kJ/mol. In series [2], the Tm was 51.5 °C.

Turning to GTAAACGGAAACGTTTGC (.(((((....))))).), in series [1], the folding enthalpy is -109 kJ/mol. Besides, the Tm in series [2] was 48.5 °C.

As for GGTGTGAAAACACC (((((....))))), the folding enthalpy in series [1] was -129 kJ/mol. In addition, the Tm in series [2] was 57.3 °C.

On to GTTCAGGAAACTGAAC ((((((....)))))), for which the folding enthalpy in series [1] is -154 kJ/mol. Also, in series [2], the Tm came out at 53.8 °C.

For GATCTTTTGTAAGATC ((((((....)))))), the folding enthalpy in series [1] is -130 kJ/mol. Besides, the Tm in series [2] amounted to 44.2 °C.

With GGGGTTCGAAAGAAACCC (((.(((....))).))), the folding enthalpy in series [1] is -173 kJ/mol. Besides, in series [2], the Tm worked out at 59.5 °C.

On to GTCCGCGGAAACGTGGGC (.((.((....)).)).), for which the folding enthalpy in series [1] was -111 kJ/mol. Besides, the Tm in series [2] was 53 °C.

With GACGTCGGAAACGACACC (..((((....))))..), in series [1], the folding enthalpy was -43.9 kJ/mol. Also, the Tm in series [2] came to 29.3 °C.

Turning to GTAAGCGGAAACGCTTGC (.(((((....))))).), the folding enthalpy in series [1] was -95.1 kJ/mol. In addition, the Tm in series [2] was 54.1 °C.

In the case of GGAGGCCCGAAAGGGTCC (((..(((....)))))), the folding enthalpy in series [1] is -50 kJ/mol. The Tm in series [2] turned out to be 42.6 °C.

GATCTTCGGTAAGATC ((((((....)))))): the folding enthalpy in series [1] was -142 kJ/mol. In series [2], the Tm is 41.3 °C.

On to TAAGCGAAAGCTTA (((((....))))), for which, in series [1], the folding enthalpy was -62.8 kJ/mol. Further, in series [2], the Tm is 54.5 °C.

As to GGACGTGGAAACACGCCC ((.((((....)))).)), the folding enthalpy in series [1] is -149 kJ/mol. Further, the Tm in series [2] amounted to 53 °C.

Consider GATCGGTCCCCGATC ((((((...)))))), for which the folding enthalpy in series [1] is -187 kJ/mol. Further, the Tm in series [2] was 57.4 °C.

For the sequence GGCAGCGGAAACGTTGCC ((((.((....)).)))), the folding enthalpy in series [1] is -169 kJ/mol. Further, the Tm in series [2] was determined as 61.2 °C.

Consider GCGGAGGTCCGC ((((....)))), for which the folding enthalpy in series [1] is -102 kJ/mol. Moreover, the Tm in series [2] was found to be 56.4 °C.

On to GATCCCCCGGGGATC ((((((...)))))), for which, in series [1], the folding enthalpy was -132 kJ/mol. Further, in series [2], the Tm is 64.8 °C.

CGAGCCGGAAACGGTTCG (((.(((....))).))): the folding enthalpy in series [1] was -168 kJ/mol. The Tm in series [2] worked out at 56 °C.

Take GCAGGGCGAAAGCACGGC ((.(.((....)).).)): the folding enthalpy in series [1] is -142 kJ/mol. In addition, the Tm in series [2] worked out at 65 °C.

Regarding GGAGACCGAAAGGTGTCC (((.(((....))).))), the folding enthalpy in series [1] is -171 kJ/mol. The Tm in series [2] stood at 58.9 °C.

For GTATACGAAAGTAGCTAC ((((((....)))..))), the folding enthalpy in series [1] was -36.3 kJ/mol. The Tm in series [2] stood at 24.4 °C.

GCTATCGAAAGATGTAGC ((((((....)))..))): the folding enthalpy in series [1] is -121 kJ/mol. The Tm in series [2] is 36.9 °C.

On to GCCACCGAAAGGTTCGGC ((((((....)))..))), for which the folding enthalpy in series [1] is -70.2 kJ/mol. In series [2], the Tm was 46.5 °C.

For the sequence GTTCGCGAAAGCGCCAAC ((((((....)))..))), the folding enthalpy in series [1] is -34.5 kJ/mol. Moreover, the Tm in series [2] was determined as 25.6 °C.

As to GGGAGAGGAAACTTTCCC ((((.((....)).)))), the folding enthalpy in series [1] was -114 kJ/mol. In addition, the Tm in series [2] is 42.1 °C.

As for GTGACTCGAAAGAGCCAC (((.(((....))).))), the folding enthalpy in series [1] is -160 kJ/mol. Moreover, in series [2], the Tm was determined as 54.5 °C.

GTGGGCGAAAGCCCCCAC ((((((....)))..))): the folding enthalpy in series [1] is -30.5 kJ/mol. For the same sequence, the Tm in series [2] was determined as 38.7 °C.

Turning to GCGACAGGAAACTGTCAC (.(((((....))))).), the folding enthalpy in series [1] is -69.5 kJ/mol. Also, the Tm in series [2] was 43.8 °C.

Turning to GACTACGAAAGTAAGGTC ((((((....)))..))), in series [1], the folding enthalpy was -89.6 kJ/mol. Further, the Tm in series [2] was found to be 32.7 °C.

For the sequence GTTGTGGGAAACCGCAAC ((((.((....)).)))), in series [1], the folding enthalpy was -180 kJ/mol. Also, in series [2], the Tm was 53.8 °C.

On to GTGGTGACGAAAGTCCAC (((..(((....)))))), for which the folding enthalpy in series [1] is -79.5 kJ/mol. Also, the Tm in series [2] amounted to 45.6 °C.

Turning to GATGCGGGAAACCGCGTC ((.((((....)))).)), the folding enthalpy in series [1] is -80.2 kJ/mol. Also, the Tm in series [2] is 59.9 °C.

As to GTGTCAGGAAACTAACAC ((((.((....)).)))), the folding enthalpy in series [1] is -84.8 kJ/mol. In series [2], the Tm was 33.5 °C.

Turning to GTTAGTGGAAACATTAAC ((((.((....)).)))), the folding enthalpy in series [1] was -80.3 kJ/mol. Moreover, in series [2], the Tm amounted to 32.5 °C.

In the case of GATCATATTAATGATC ((((((....)))))), the folding enthalpy in series [1] was -143 kJ/mol. Also, in series [2], the Tm came to 47.9 °C.

As for GCACCGCGAAAGCCCTGC (((..((....))..))), the folding enthalpy in series [1] was -30.3 kJ/mol. Further, in series [2], the Tm was 28.2 °C.

CGCCACGGAAACGTTGCG (((.(((....))).))): the folding enthalpy in series [1] was -140 kJ/mol. The Tm in series [2] was 51.1 °C.
